From PubChem
A selection: hits, their analogues and other compounds. The true share with any hit is near 4%.
ERb SRC1 inh – blocks coactivator binding to human estrogen receptor beta. Q92731. TR-FRET ER-beta LBD / SRC1-Cy5 peptide binding; receptor agonist-loaded with 1 µM estradiol. inhibition, % at 25.6 µM. actives 1.3% (n = 86,000). AID 633;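 active = compounds whose percent inhibition of the receptor-coactivator binding signal exceeds about 50% in the single-dose screen, limit read from the data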;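 also: 0% = receptor plus peptide wells without compound and 100% = peptide-only wells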
Target sequence (Q92731 whole entry, looked up, the tested form may be a part): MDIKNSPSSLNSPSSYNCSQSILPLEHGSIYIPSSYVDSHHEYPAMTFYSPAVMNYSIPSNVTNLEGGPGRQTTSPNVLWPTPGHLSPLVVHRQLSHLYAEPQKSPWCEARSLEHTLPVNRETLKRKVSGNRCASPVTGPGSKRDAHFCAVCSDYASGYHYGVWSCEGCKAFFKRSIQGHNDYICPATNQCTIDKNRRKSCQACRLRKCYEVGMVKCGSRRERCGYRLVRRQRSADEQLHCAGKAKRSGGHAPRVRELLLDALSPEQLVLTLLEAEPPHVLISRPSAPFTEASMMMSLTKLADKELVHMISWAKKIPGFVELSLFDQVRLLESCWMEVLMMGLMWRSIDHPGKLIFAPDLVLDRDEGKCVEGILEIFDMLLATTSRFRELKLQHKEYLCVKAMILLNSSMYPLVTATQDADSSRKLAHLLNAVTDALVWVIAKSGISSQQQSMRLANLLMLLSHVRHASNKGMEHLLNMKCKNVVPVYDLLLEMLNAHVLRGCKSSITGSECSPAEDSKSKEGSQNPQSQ
FAK blocker – blocks human focal adhesion kinase activity; Q05397; biochemical FAK kinase activity assay; inhibition, %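 (tested at 7 µM)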; actives 0.84% (n = 97,000); AID 727; in the data active = inhibition above about 19%;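 also: 0% = DMSO and 100% = reference compound high control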
Smad3 FoxH1 inh – blocks human Smad3 binding to FoxH1 peptide | P84022 | TR-FRET Smad3/Dy647-FoxH1 peptide binding, europium anti-His | inhibition, % at 25 µM | actives 0.29% (n = 88,000) | AID 630;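 active = compounds that reduce the energy-transfer binding signal between the protein and its labelled peptide by more than half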;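 also: 0% = Smad3 plus labelled peptide maximal FRET and 100% = peptide-only background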
HIV Rev-RRE inh – inhibitors of HIV-1 Rev-RRE RNA interaction. P05866. Rev peptide-RRE RNA binding, FRET. inhibition, % at 8 µM. actives 0.79% (n = 97,000);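 active = inhibition above the screen-wide mean plus 3 SD, cut at about 35% in these data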;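 also: 0% = median DMSO wells and 100% = median Neomycin B control wells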
Target sequence (P05866 whole entry, looked up): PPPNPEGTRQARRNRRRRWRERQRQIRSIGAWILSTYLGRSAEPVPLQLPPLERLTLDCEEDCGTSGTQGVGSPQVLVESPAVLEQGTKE
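Material: labelled RRE RNA duplex and labelled Rev peptide / Buffer or medium: HEPES pH 7.5 salt buffer with EDTA / Compound dosing: single point, 8 µM final nominal compound concentration / Benchmarks: DMSO low control, neomycin B high control / Timing: 5 min preincubation and 15 min binding, 25 °C / Technique: FRET fluorescence readout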
ERa coact pot – ER-alpha (human) coactivator binding potentiation | actives 1.3% (n = 86,000) | TR-FRET ERalpha-LBD/SRC-Cy5 coactivator binding, 2 h; 100 = basal binding, no effect | P03372 | coactivator binding (% of control), % at 25.6 µM; in the data active = activity above about 200%;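 also: binding measured in presence of low estradiol as agonist stimulus; 0% = peptide alone without receptor and 100% = receptor with peptide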
ERa coact inh – blocks coactivator binding to human estrogen receptor alpha. AID 629. actives 1.7% (n = 86,000). TR-FRET ER-alpha LBD / SRC-1 peptide, estradiol-bound. P03372. inhibition, % at 25.6 µM; in the data active = inhibition above about 50%;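 also: 0% = receptor plus peptide control and 100% = peptide only without receptor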
* hit, by the source's call; . = no result given; [ ] = dose if it differs, or a comment.

SMILES	ERb SRC1 inh	FAK blocker	Smad3 FoxH1 inh	HIV Rev-RRE inh	ERa coact pot	ERa coact inh
CCNc1c2c3c(cccc3n(C)c1=O)C(=O)c1ccccc1-2	-4	12	8	142*[fluorescence artefact?]	96	-8
Cc1cc2ccc(OC(=O)c3ccc(N=C(N)N)cc3)cc2oc1=O	.	.	12	.	.	.
CCOC(=O)/C=C1\SCC(=O)N1CC(=O)c1ccc[nH]1	64*[fluorescence artefact?]	8	9	11	33	87*[fluorescence artefact?]
C=CCSc1nc2ccccc2c(=O)n1Cc1ccco1	.	.	-5	.	.	.
Nc1nc2nc3c(nc2c(=O)[nH]1)CN(c1ccc(C(=O)O)cc1)C3=O	.	.	15	.	.	.
CCOC(=O)c1c(NC(=O)C(F)(OC)C(F)(F)F)sc2c1CCN(C)C2 (stereo not given)	1	-5	-4	56*	89	4
CCOC(=O)C1=C(O)CSC1=Nc1ccccc1	-5	-1	0	14	100	-3
O=C(COC(=O)c1ccccc1)NCc1ccco1	60*	12	9	-11	88	76*[fluorescence artefact?]
CC(C)(C)c1cc2c(O)c(c1)Cc1cc(C(C)(C)C)cc(c1O)Cc1cc(C(C)(C)C)cc(c1O)Cc1cc(C(C)(C)C)cc(c1O)Cc1cc(C(C)(C)C)cc(c1O)Cc1cc(C(C)(C)C)cc(c1O)Cc1cc(C(C)(C)C)cc(c1O)Cc1cc(C(C)(C)C)cc(c1O)C2	.	.	16	.	.	.
Oc1sc(C=Nc2ccccc2)c2ccccc12	.	0	.	120*[fluorescence artefact?]	.	.
[N-]=[N+]=CC(=O)COC(=O)c1ccccc1	.	.	-4	.	.	.
O=C(COC(=O)c1ccccc1Oc1ccccc1)NCc1ccco1	47	.	0	.	185	64*
CCOC(=O)c1sc(=NC(=O)c2cc(OC)c(OC)c(OC)c2)n(C)c1C	21	-3	10	2	208*	17
COC(=O)c1oc2ccc(Br)cc2c1NC(=O)CCCN1C(=O)c2ccccc2C1=O	26	.	-32	.	131	52*
Cn1c(=O)c(NCCO)c2c3c(cccc31)C(=O)c1ccccc1-2	-17	5	-11	142*[fluorescence artefact?]	143	-16
O=C(O)c1c[nH]c2c(C(F)(F)F)cccc2c1=O	-8	-1	13	7	88	-2
CC(=O)c1oc2ccccc2c1NC(=O)COC(=O)c1ccc(-n2nc(C)cc2C)cc1	32	.	-1	.	79	75*[fluorescence artefact?]
Cc1csc(SCC(=O)N2CCN(S(=O)(=O)c3ccc(Cl)cc3)CC2)n1	2	0	-2	-1	91	-1
O=C1C(=O)c2ccccc2C(O)=C1Cc1ccccc1	.	.	3	.	.	.
O=C(O)CCC(O)=C1S(=O)(=O)OCCOS1(=O)=O	.	.	5	.	.	.
CCc1cc[n+](-c2nc([O-])sc2C=O)cc1	.	-1	.	46*	.	.
CCOc1ccc(Cn2nnc(C(=O)Nc3cc(OC)cc(OC)c3)c2N)cc1	9	2	-10	10	257*[fluorescence artefact?]	18
CC(C)c1nnc(NC(=O)c2c(O)c3cccc4c3n(c2=O)CC4)s1	5	.	17	.	111	3
CCc1nc(NCc2ccco2)c2oc3ccccc3c2n1	-12	23*	-5	6	85	-20
O=C(c1ccc(Cl)cc1)C1C2C(=O)N(c3ccccc3)C(=O)C2C2CCCN21 (stereo not given)	9	0	10	58*	104	6
SMILES	ERb SRC1 inh	FAK blocker	Smad3 FoxH1 inh	HIV Rev-RRE inh	ERa coact pot	ERa coact inh
O=S(=O)(O)n1ccnc1 (tested in a mixture with another compound)	.	.	2	.	.	.
N[C@@H](CNO)C(=O)O	.	.	-1	.	.	.
CCCc1cc(=O)oc2cc(OCC(=O)Nc3ccc4c(c3)OCCO4)ccc12	40	0	-15	12	216*[fluorescence artefact?]	45
CCOC(=O)C(C)N1N=C(/C=C/c2ccc(OC)cc2)CCC1=O (stereo not given)	.	1	.	9	.	.
COc1ccc2c(c1)Cc1sc(NC(=O)c3ccccc3)nc1-2	1	1	9	9	113	-1
CCOC(=O)c1cc(CC)sc1NC(=O)c1cc(OCC)c(OCC)c(OCC)c1	-4	-5	3	-2	97	-3
CCCSc1nc2sc3c(c2c(=O)[nH]1)CCN(Cc1ccccc1)C3	.	5	.	92*[fluorescence artefact?]	.	.
CC1=C(CC(=O)c2ccccc2)C(=O)c2ccccc2C1=O	.	10	.	4	.	.
CN1C=CC2=C(C#N)C(N)C(C#N)(C#N)C(c3ccccc3)C2C1 (stereo not given)	-8	3	-11	64*	104	-6
CC(C)(C)C1CC=C2C(C#N)=C(N)C(C#N)(C#N)C(c3cccs3)C2C1 (stereo not given)	-4	-1	9	49*	72	-1
CCOC(=O)CN1C(=O)S/C(=C/c2ccc(N3CCCCC3)o2)C1=O	.	4	.	112*[fluorescence artefact?]	.	.
COc1ccc(-c2nc(Cn3c(SCc4cccc(F)c4)nc4ccncc43)c(C)o2)cc1OC	36	.	8	.	237*	9
C=CCN1C=CC(=C/C=C(/C#N)C(=O)OCC)C=C1	-12	0	-1	138*[fluorescence artefact?]	99	-12
O=C(/C(=C/c1ccc(Cl)cc1)c1nc2ccccc2[nH]1)c1cccs1	.	4	.	6	.	.
CC(=O)Nc1c(NCC(C)C)c2ccccc2oc1=O	.	-2	.	5	.	.
Cc1nc(C)c2c(=O)cc(-c3ccccc3)[nH]c2n1	-23	1	-4	10	117	-21
C=CCn1c(/N=C/c2ccc(N(C)C)cc2)nc2ccccc21	5	-2	-6	50*	107	2
O=C(Nc1nc(-c2ccc(S(=O)(=O)N3CCCCCC3)cc2)cs1)c1ccccc1	-4	-3	0	6	696*[fluorescence artefact?]	-10
COc1cc2c(=O)n(Cc3ccco3)c(=O)n(CC(=O)c3cccc(Br)c3)c2cc1OC	16	-4	-18	4	283*[fluorescence artefact?]	25
CC1CCN(S(=O)(=O)c2ccc3c(c2)oc(=O)n3CC(=O)NCc2ccc3c(c2)OCO3)CC1	-4	-3	7	1	115	-1
CN(Cc1ccccc1)C(=O)c1cccc(N2C(=O)NC3CC2(C)Oc2ccccc23)c1 (stereo not given)	-3	0	-5	1	95	-7
COc1ccc(CNC(=O)C(C#N)c2nc3ccccc3nc2N2CCCC2)cc1 (stereo not given)	14	0	42	36*	149	21
COC(=O)[C@@H]1C(O)[C@H](C(=O)OC)[C@@H](C)N(C)[C@H]1C (stereo not given in full)	.	.	-4	.	.	.
COc1ccc(C(=O)C2CN(c3ccccc3)CC2c2ccc(Cl)cc2)cc1 (stereo not given)	.	-4	.	-1	.	.
Cc1cc(N=Cc2c(CO)cnc(C)c2O)c(N=Cc2c(CO)cnc(C)c2O)cc1C.[Zn]	.	.	93*	.	.	.
NC(=O)c1oc2ccccc2c1NC(=O)c1ccc(F)cc1	.	18	.	-1	.	.
CC(C)CCNC(=O)c1cc(-c2ccco2)nc2ccccc12	3	1	1	5	93	3
Cc1cc(C)c2c(N)c(C(=O)Nc3nccs3)sc2n1	8	2	2	-1	104	6
CC(C)c1nc(SCC(=O)Nc2ccc(N3CCOCC3)cc2)c2ccccc2n1	-23	34*	4	-6	105	-24
